Consider 24 compounds from ChEMBL document CHEMBL1134049, “Antimitotic and cell growth inhibitory properties of combretastatin A-4-like ethers” (Bioorg Med Chem Lett, 2001).

SMILES strings stand for the structures.

One assay has as its system P388. Briefly: Concentration required for 50% inhibition of P388 murine leukemia cell growth in MTT assay. To be noted: Mus musculus. In kind it is functional, cell-based. A general note: Tetrazolium dyes change colour on reduction, which living cells bring about.
Assay [1] concerns K562. As to the kind of experiment: Concentration required for 50% inhibition of K562 human chronic myelogenous leukemia cell growth in MTT assay. The class given is functional, cell-based. In short, it runs like this: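 K562 cells grown at 37 °C with compound for 5 days; growth read by MTT assay; IC50 taken as concentration giving 50% decrease in cell growth.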
In assay [2] the test system is K562. Briefly: Effect upon S phase of cell cycle relative to untreated control. In kind it is functional, Homo sapiens. Details: unit not given here.
Assay [3] addresses T1, Tubulin (Sus scrofa, UniProt P02554+P02550). Briefly: Concentration required to cause 50% decrease in the binding of [3H]colchicine from purified porcine tubulin. In kind it is protein assay.
For assay [4], the system named is K562. Briefly: Effect upon G0-G1 phase of cell cycle relative to untreated control. In kind it is functional, Homo sapiens. More on the design: unit not given here.
Assay [5] has as its system K562. Briefly: Effect upon G2 M phase of cell cycle relative to untreated control. The class given is functional, Homo sapiens. Details: unit not given here.
Assay [6] deals with T1, Tubulin. Briefly: Effect on tubulin binding and the concentration required to cause 50% decrease in tubulin assembly at 350 nm. The class given is protein assay. In short, it runs like this:
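Tubulin assembly followed by increase in turbidity at 350 nm; IC50 is the concentration causing 50% decrease in assembly.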

Another assay relates to L1210. Briefly: Concentration required for 50% inhibition of L1210 murine leukemia cell growth in MTT assay. The settings on record: Mus musculus. In kind it is functional, cell-based.

Regarding `COc1ccc(CC(O)c2cc(OC)c(OC)c(OC)c2)cc1O` (centres undefined), in the assay on P388, it took 33 nM to reach half-maximal inhibition (IC50).

As to `COc1ccc(C#Cc2cc(OC)c(OC)c(OC)c2)cc1O`, the IC50 – broadly, the midpoint of a concentration-inhibition curve – in the assay on K562 [1] was 21000 nM.

Consider `COc1ccc(C(O)Cc2cc(OC)c(OC)c(OC)c2)cc1O` (centres undefined), for which half-maximal inhibition with P388 (IC50) required 33000 nM.

`COc1ccc([C@H](O)[C@@H](O)c2cc(OC)c(OC)c(OC)c2)cc1O` came in with an IC50 in the assay with P388 of 2000 nM.

For `COc1ccc(Oc2cc(OC)c(OC)c(OC)c2)cc1O`, the IC50 was 50 nM in the assay on K562 [1], 36000 nM at Tubulin [3] and 16300 nM at Tubulin [6]. For the same compound, the values for the Activity in the assay with K562 [2], in the assay on K562 [4] and in the assay on K562 [5] were 22.3, 4.3 and 73.4, respectively.

In turn, `COc1ccc(COc2cc(OC)c(OC)c(OC)c2)cc1OCC=O` showed an IC50 in the assay on K562 [1] of 2500 nM.

Compound `COc1ccc(OCc2cc(OC)c(OC)c(OC)c2)cc1CO` showed an IC50 with K562 [1] of 60000 nM.

`COc1ccc(Oc2ccc(C)c(C)c2)cc1` gave an IC50 in the assay with K562 [1] of 24000 nM.

Take `COc1ccc(COc2cc(OC)c(OC)c(OC)c2)cc1OCC(O)CO` (centres undefined): the half-maximal inhibitory concentration (IC50) with K562 [1] worked out at 90000 nM.

The compound `C=CCOc1cc(COc2cc(OC)c(OC)c(OC)c2)ccc1OC` displayed an IC50 in the assay on K562 [1] of 30000 nM.

Turning to `COc1ccc(Oc2cc(OC)c(OC)c(OC)c2)cc1`, the concentration for half-maximal inhibition (IC50) with K562 [1] is 380 nM.

Turning to `COc1ccc(/C=C\c2cc(OC)c(OC)c(OC)c2)cc1O` [COMBRETASTATIN A4], the IC50 in the assay on P388 was determined as 160 nM.

With `COc1ccc(CCc2cc(OC)c(OC)c(OC)c2)cc1O`, in the assay on P388, the IC50 turned out to be 110 nM.

In turn, `COc1ccc(Nc2cc(OC)c(OC)c(OC)c2)cc1OCc1ccccc1` displayed a 50% inhibitory concentration (IC50) in the assay on K562 [1] of 15000 nM.

Compound `COc1ccc(Nc2cc(OC)c(OC)c(OC)c2)cc1` registered an IC50 with K562 [1] of 3000 nM.

Take `COc1ccc(Nc2cc(OC)c(OC)c(OC)c2)cc1O`: the IC50 with K562 [1] is 2600 nM; at Tubulin [3], 298000 nM; at Tubulin [6] it was more than 100000 nM. For the same compound, the figures for the Activity in the assay on K562 [2], in the assay on K562 [4] and with K562 [5] were 9.4, 3.4 and 87.2, respectively.

`COc1ccc(C(=O)c2cc(OC)c(OC)c(OC)c2)cc1O` [PHENSTATIN] gave an IC50 in the assay on P388 of 10 nM.

In the case of `COc1ccc(OCc2cc(OC)c(OC)c(OC)c2)cc1C=O`, the IC50 in the assay on K562 [1] was 170 nM; on Tubulin [3], 4000 nM; at Tubulin [6] it was 600 nM. Further, the results for the Activity in the assay with K562 [2], in the assay on K562 [4] and with K562 [5] were 33.1, 9.1 and 57.8, respectively.

`COc1ccc([C@@H](O)[C@H](O)c2cc(OC)c(OC)c(OC)c2)cc1O` yielded an IC50 with P388 of 19000 nM.

In the assay on L1210, `COc1ccc(-c2cc(OC)c(OC)c(OC)c2)cc1O` returned an IC50 of more than 50000 nM.

In the assay with K562 [1], `COc1ccc(Oc2cc(OC)c(OC)c(OC)c2)cc1OCc1ccccc1` gave an IC50 of 51000 nM.

On to `COc1ccc(COc2cc(OC)c(OC)c(OC)c2)cc1O`, for which the figures for the IC50 with K562 [1], on Tubulin [3] and on Tubulin [6] were 20 nM, 36000 nM and 6600 nM, respectively. Also, the values for the Activity in the assay on K562 [2], with K562 [4] and with K562 [5] were 14, 3.5 and 82.5, respectively.

`COc1ccc(OCc2cc(OC)c(OC)c(OC)c2)cc1O`: the IC50 in the assay on K562 [1] worked out at 120 nM; at Tubulin [3], 226000 nM; on Tubulin [6], 22500 nM. The Activity with K562 [2] stood at 17.9; in the assay with K562 [4] it was 3.8; in the assay on K562 [5], 78.3.

In the assay with P388, `COc1ccc(/C=C/c2cc(OC)c(OC)c(OC)c2)cc1O` [E-COMBRETASTATIN A-4] displayed an IC50 of 2.6 nM.
